Screens: PubChem, several laboratories
STAT1 activator = increases IFN-gamma driven STAT1 reporter signal. AID 932. hit rate 2.6% among 200,000. NIH 3T3 STAT1-luciferase reporter, luminescence; 100% = IFN-gamma alone, no compound. activation (% of control), % at 5.5 µM;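 active = activation above the screen-wide mean activation plus 3 SD, cut at about 130% in these data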
FLuc inh counter = counter-screen for luciferase assay inhibitors: firefly luciferase inhibition. ATPLite firefly luciferase biochemical luminescence, 10 min. inhibition, % at 10 µM. hit rate 1.5% among 200,000. AID 1006;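 active = inhibition above about 50% when tested at 10 µM, limit read from the data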
FLuc stim CS = firefly luciferase counter-screen for stimulation assays | activation factor at 10 µM | 200,000 tested, under 10 active | P08659 | ATPlite luciferase biochemical, luminescence, 10 min; 0 = ATP-free wells, 1 = DMSO control;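 active = luciferase activation factor, scaled between plate controls, of at least 2 with compound at 10 µM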
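Material: luciferase plus luciferin reagent, cell-free. Medium: PBS buffer for ATP. Also added: ATP substrate, dispensed from a 10.24 µM working solution in PBS. Doses: test compounds dosed from 2 mM stocks in 100% DMSO. Incubation: 10 min post-reagent at room temperature. Technique: light output (luminescence). Read-out basis: luminescence gain marking luciferase activators.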
NF-kB expr up = NF-kB expression increase, human neuronal cells; AID 1239; hit rate 1.6% among 190,000; NF-kB reporter expression; active compounds read high; fold change at 12.5 µM; in the data active = fold change above about 3.3
APP transl inh = APP translation inhibition; AID 1285; inhibition, % at 2 µM; hit rate 0.82% among 190,000; SH-SY5Y APP 5'UTR-luciferase reporter, luminescence;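 active = inhibition above a set limit, derived from the sample mean plus 3 SD, cut at about 45% in these data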
APP 5'UTR act = activates APP 5'UTR luciferase reporter; SH-SY5Y APP 5'UTR luciferase reporter, luminescence; zero percent = DMSO vehicle wells; activation, % at 2 µM; hit rate 1% among 190,000; AID 1276;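 active = activation above a set limit, based on mean plus 3 SD of controls, cut at about 140% in these data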
Numbers stand for hits. Only some compounds are listed: those with a hit (about 4.8% of all), similar ones and a draw of the others.

`O=C(NNc1nc2ccccc2s1)Nc1ccccc1` gave STAT1 activator 138, FLuc inh counter inactive, FLuc stim CS inactive, NF-kB expr up inactive, APP transl inh inactive and APP 5'UTR act inactive.
Screening CC(=O)c1ccc(N=Nc2ccc(C)cc2)cc1 returned STAT1 activator inactive, FLuc inh counter 52, FLuc stim CS inactive, NF-kB expr up 4.8, APP transl inh inactive and APP 5'UTR act 283.
`Cc1nc(NCc2ccco2)c2c3c(sc2n1)CCC3` gave STAT1 activator 149.8, FLuc inh counter inactive, FLuc stim CS inactive, NF-kB expr up inactive, APP transl inh inactive and APP 5'UTR act inactive.
Screening CCCC(=O)Nc1nc2ccc3nc(C)sc3c2s1 returned STAT1 activator inactive, FLuc inh counter inactive, FLuc stim CS inactive, NF-kB expr up inactive, APP transl inh inactive and APP 5'UTR act inactive.
COC(=O)c1ccc(CO/N=C/c2ccc(OC)cc2)o1 was read as STAT1 activator inactive, FLuc inh counter inactive, FLuc stim CS inactive, NF-kB expr up 4.61, APP transl inh inactive and APP 5'UTR act inactive.
`O=C(CCC1CCCC1)Nc1nnc(-c2ccc3c(c2)OCO3)s1` gave STAT1 activator inactive, FLuc inh counter inactive, FLuc stim CS inactive, NF-kB expr up inactive, APP transl inh inactive and APP 5'UTR act inactive.
COc1ccc(-c2csc(N3C(=O)C4C5c6ccccc6C(c6ccccc65)[C@@H]4C3=O)n2)cc1 (some centres not stated) was read as STAT1 activator inactive, FLuc inh counter inactive, FLuc stim CS inactive, NF-kB expr up inactive, APP transl inh inactive and APP 5'UTR act inactive.
`COc1c(O)ccc(/C=C(\C#N)c2nc3ccccc3[nH]2)c1[N+](=O)[O-]` gave STAT1 activator 134, FLuc inh counter inactive, FLuc stim CS inactive, NF-kB expr up inactive, APP transl inh inactive and APP 5'UTR act inactive.
`O=[N+]([O-])c1nn(-c2ccc3c(c2)OCCO3)n(O)c1=NCc1ccc(F)cc1Cl` gave STAT1 activator 141.8, FLuc inh counter inactive, FLuc stim CS inactive, NF-kB expr up inactive, APP transl inh inactive and APP 5'UTR act 165.4.
For CCOC(=O)c1sc2ccccc2c1OC(=O)c1ccc(C)cc1 the results were STAT1 activator inactive, FLuc inh counter inactive, FLuc stim CS inactive, NF-kB expr up inactive, APP transl inh inactive and APP 5'UTR act inactive.
Screening NC(=O)c1cc[n+](CC(=O)c2ccc(NC(=O)c3ccccc3)cc2)cc1 returned STAT1 activator inactive, FLuc inh counter inactive, FLuc stim CS inactive, NF-kB expr up inactive, APP transl inh inactive and APP 5'UTR act inactive.
`CC(Oc1ccc(Cl)cc1Cl)C(=O)OCn1nnc2ccccc2c1=O` (configuration not stated) gave STAT1 activator inactive, FLuc inh counter inactive, FLuc stim CS inactive, NF-kB expr up inactive, APP transl inh inactive and APP 5'UTR act inactive.
For c1coc(CNc2c3c(nc4ncnn24)CCCC3)c1 the results were STAT1 activator inactive, FLuc inh counter inactive, FLuc stim CS inactive, NF-kB expr up inactive, APP transl inh inactive and APP 5'UTR act inactive.
For CCOC(=O)c1ccc(COC(=O)c2ccc(-c3nnc(-c4ccccc4)o3)cc2)o1 the results were STAT1 activator 129.5, APP transl inh inactive and APP 5'UTR act inactive.
Screening CCn1nc(C)c(CNC(=O)CCc2nnc(Cc3c[nH]c4ccccc34)o2)c1C returned STAT1 activator inactive, FLuc inh counter inactive, FLuc stim CS inactive, APP transl inh inactive and APP 5'UTR act inactive.
`Cc1ccc(S(=O)(=O)Nc2nc3ccccc3s2)cc1` gave STAT1 activator inactive, FLuc inh counter inactive, FLuc stim CS inactive, NF-kB expr up inactive, APP transl inh inactive and APP 5'UTR act inactive.
CCCCNC(=O)c1cc(-c2ccc(OC)cc2)on1 was read as STAT1 activator inactive, FLuc inh counter inactive, FLuc stim CS inactive, NF-kB expr up 3.57, APP transl inh inactive and APP 5'UTR act inactive.
`Cc1ccc(-c2nc(-c3ccccc3)no2)c(Cl)c1` gave STAT1 activator inactive, FLuc inh counter 94.9, FLuc stim CS inactive, NF-kB expr up inactive, APP transl inh inactive and APP 5'UTR act 166.4.
`Cc1ccc(Cn2cccc(NC(=O)c3ccco3)c2=O)cc1` gave STAT1 activator inactive, FLuc inh counter inactive, FLuc stim CS inactive, NF-kB expr up inactive, APP transl inh inactive and APP 5'UTR act inactive.
Screening N#C/C(=C/c1ccc(N2CCOCC2)o1)c1nc2ccccc2[nH]1 returned STAT1 activator 149, FLuc inh counter 82, FLuc stim CS inactive, NF-kB expr up inactive, APP transl inh inactive and APP 5'UTR act 158.
